The record followed here is ChEMBL document CHEMBL4052615, “Discovery of 4-amino-3-arylsulfoquinolines, a novel non-acetylenic chemotype of metabotropic glutamate 5 (mGlu5) receptor negative allosteric modulators” (Eur J Med Chem, 2017).

Sequence of Metabotropic glutamate receptor 5 (P41594 21-1212 limits assumed): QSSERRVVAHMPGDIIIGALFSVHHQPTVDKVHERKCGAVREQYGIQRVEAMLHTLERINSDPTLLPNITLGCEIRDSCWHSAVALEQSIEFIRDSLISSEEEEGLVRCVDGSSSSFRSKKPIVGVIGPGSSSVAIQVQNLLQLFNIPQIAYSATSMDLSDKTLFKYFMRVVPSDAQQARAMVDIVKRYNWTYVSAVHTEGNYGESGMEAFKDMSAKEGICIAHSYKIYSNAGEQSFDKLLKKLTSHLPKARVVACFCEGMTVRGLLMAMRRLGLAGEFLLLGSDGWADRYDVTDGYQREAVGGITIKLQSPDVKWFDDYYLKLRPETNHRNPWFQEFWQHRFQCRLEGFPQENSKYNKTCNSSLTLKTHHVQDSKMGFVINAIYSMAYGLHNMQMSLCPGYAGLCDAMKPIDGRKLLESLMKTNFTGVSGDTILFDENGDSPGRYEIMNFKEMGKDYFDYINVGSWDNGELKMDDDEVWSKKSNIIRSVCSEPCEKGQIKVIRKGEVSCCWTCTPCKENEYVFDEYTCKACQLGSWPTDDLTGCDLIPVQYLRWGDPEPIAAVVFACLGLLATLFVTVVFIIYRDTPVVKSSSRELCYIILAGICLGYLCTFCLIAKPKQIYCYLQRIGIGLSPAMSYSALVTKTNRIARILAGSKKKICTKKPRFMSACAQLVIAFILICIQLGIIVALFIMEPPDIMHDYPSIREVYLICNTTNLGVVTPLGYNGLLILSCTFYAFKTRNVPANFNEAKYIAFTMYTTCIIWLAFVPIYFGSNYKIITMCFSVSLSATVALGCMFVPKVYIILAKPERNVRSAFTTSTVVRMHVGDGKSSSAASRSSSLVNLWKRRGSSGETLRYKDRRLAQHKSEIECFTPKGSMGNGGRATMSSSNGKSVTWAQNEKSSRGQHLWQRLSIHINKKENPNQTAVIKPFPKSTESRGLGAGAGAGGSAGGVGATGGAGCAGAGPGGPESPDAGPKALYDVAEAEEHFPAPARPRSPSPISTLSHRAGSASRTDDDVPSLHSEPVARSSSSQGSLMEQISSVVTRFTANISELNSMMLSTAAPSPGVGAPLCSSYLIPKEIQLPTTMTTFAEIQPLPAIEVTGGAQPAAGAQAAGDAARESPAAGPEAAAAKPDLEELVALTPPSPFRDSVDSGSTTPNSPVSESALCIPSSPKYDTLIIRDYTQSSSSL

For the test, the target named is Metabotropic glutamate receptor 5 (Homo sapiens, UniProt P41594). Put plainly: Displacement of [3H]M-MPEP from mGluR5 (unknown origin) at 1 uM measured after 60 mins relative to control. A digest of the protocol:
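Rat cerebrocortical membranes or membranes from A18 cells expressing human mGlu5a, incubated with [³H]M-MPEP and test compound at 1 µM in 50 mM Tris pH 7.6 with 2 mM MgCl₂ and 2 mM CaCl₂, 60 min at 25°C. Non-specific binding was taken with […]. Result is % displacement, run in duplicate or triplicate.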
Consider `COc1ccc2ncc(S(=O)(=O)c3cccc(C#N)c3)c(N3CCOCC3)c2c1`, for which the inhibition was found to be 20%.

On to `COc1ccc2ncc(S(=O)(=O)c3cc(Cl)cc(Cl)c3)c(N3CCC(C)CC3)c2c1`, for which the inhibition was determined as 87%.

In turn, `CC1CCN(c2c(S(=O)(=O)c3ccc(F)c(Cl)c3)cnc3c(F)cccc23)CC1` had an inhibition of 95%.

`Cc1cc(C)cc(S(=O)(=O)c2cnc3ccc(Cl)cc3c2N2CCC(C)CC2)c1` displayed an inhibition of 49%.

`COc1ccc(S(=O)(=O)c2cnc3ccc(F)cc3c2N2CCOCC2)cc1Cl`: the inhibition is 26%.

`COc1ccc(S(=O)(=O)c2cnc3ccc(Cl)cc3c2N2CCC(C)CC2)cc1Cl` yielded an inhibition of 46%.

`O=S(=O)(c1ccccc1)c1cnc2ccccc2c1N1CCCC1` came in with an inhibition of 7.1%.

Regarding `COc1ccc2ncc(S(=O)(=O)c3ccc(OC)c(Cl)c3)c(N3CCOCC3)c2c1`, the inhibition was 9%.

As to `Cc1ccc(S(=O)(=O)c2cnc3cc(F)ccc3c2N2CCC(C)CC2)cc1F`, the inhibition turned out to be 89%.

For `COc1ccc2ncc(S(=O)(=O)c3ccc(C)c(Cl)c3)c(N3CCOCC3)c2c1`, the inhibition is 28%.

`CC1CCN(c2c(S(=O)(=O)c3ccc(F)c(F)c3)cnc3cc(F)ccc23)CC1` yielded an inhibition of 94%.

`O=S(=O)(c1ccc(F)cc1)c1cnc2cc(F)ccc2c1N1CCOCC1` returned an inhibition of 29%.

In turn, `Cc1ccc2ncc(S(=O)(=O)c3cc(Cl)cc(Cl)c3)c(N3CCC(C)CC3)c2c1` registered an inhibition of 75%.

Regarding `Cc1ccc(S(=O)(=O)c2cnc3ccc(F)cc3c2N2CCC(C)CC2)cc1`, the inhibition amounted to 91%.

The compound `CC1CCN(c2c(S(=O)(=O)c3ccc(Cl)cc3)cnc3cc(Cl)ccc23)CC1` showed an inhibition of 91%.

`Cc1ccc(S(=O)(=O)c2cnc3cc(F)ccc3c2N2CCOCC2)cc1C` gave an inhibition of 74%.

The compound `COc1ccc2ncc(S(=O)(=O)c3ccc(Cl)cc3)c(N3CCOCC3)c2c1` registered an inhibition of 93%.

With `Cc1ccc(S(=O)(=O)c2cnc3cc(F)ccc3c2N2CCOCC2)cc1`, the inhibition was 33%.

Consider `COc1ccc2ncc(S(=O)(=O)c3ccc(C)c(F)c3)c(N3CCC(C)CC3)c2c1`, for which the inhibition stood at 73%.

Regarding `Cc1ccc2ncc(S(=O)(=O)c3ccc(C#N)cc3)c(N3CCOCC3)c2c1`, the inhibition was 48%.

`CC1CCN(c2c(S(=O)(=O)c3ccc(F)cc3)cnc3c(F)cccc23)CC1`: the inhibition turned out to be 26%.

`CC1CCN(c2c(S(=O)(=O)c3ccc(F)c(Cl)c3)cnc3ccc(F)cc23)CC1` yielded an inhibition of 95%.

Regarding `CC1CCN(c2c(S(=O)(=O)c3ccc(F)cc3)cnc3ccc(Cl)cc23)CC1`, the inhibition was found to be 89%.

`COc1ccc(S(=O)(=O)c2cnc3cc(F)ccc3c2N2CCC(C)CC2)cc1`: the inhibition is 90%.

With `N#Cc1ccc(S(=O)(=O)c2cnc3cc(F)ccc3c2N2CCOCC2)cc1`, the inhibition was 4%.

On to `Cc1ccc2ncc(S(=O)(=O)c3ccc(C)c(Cl)c3)c(N3CCC(C)CC3)c2c1`, for which the inhibition amounted to 91%.

The compound `O=S(=O)(c1cccc(Cl)c1)c1cnc2ccc(Cl)cc2c1N1CCOCC1` gave an inhibition of 24%.

The compound `CC1CCN(c2c(S(=O)(=O)c3ccccc3)cnc3cc(F)ccc23)CC1` displayed an inhibition of 87%.

`COc1cccc(S(=O)(=O)c2cnc3ccc(F)cc3c2N2CCOCC2)c1` registered an inhibition of 41%.

Consider `COCC1CCN(c2c(S(=O)(=O)c3cc(F)cc(F)c3)cnc3cc(F)ccc23)CC1`, for which the inhibition was determined as 83%.

For the compound `CC1CCN(c2c(S(=O)(=O)c3cccc(F)c3)cnc3ccc(F)cc23)CC1`, the inhibition came out at 76%.

The compound `Cc1ccc2ncc(S(=O)(=O)c3ccc(Cl)c(Cl)c3)c(N3CCC(C)CC3)c2c1` yielded an inhibition of 82%.

On to `COc1ccc(S(=O)(=O)c2cnc3cc(Cl)ccc3c2N2CCC(C)CC2)cc1Cl`, for which the inhibition stood at 93%.

For the compound `COc1cccc(S(=O)(=O)c2cnc3ccc(OC)cc3c2N2CCOCC2)c1`, the inhibition is 20%.

As to `O=S(=O)(c1cc(F)cc(F)c1)c1cnc2cc(Cl)ccc2c1N1CCOCC1`, the inhibition turned out to be 67%.

On to `Cc1ccc(S(=O)(=O)c2cnc3ccc(C)cc3c2N2CCOCC2)cc1`, for which the inhibition is 66%.

In the case of `COc1ccc2ncc(S(=O)(=O)c3cc(Cl)cc(Cl)c3)c(N3CCOCC3)c2c1`, the inhibition was 23%.

`O=S(=O)(c1ccc(F)cc1)c1cnc2ccc(Cl)cc2c1N1CCOCC1` yielded an inhibition of 6%.

Compound `Cc1ccc2ncc(S(=O)(=O)c3cccc(C#N)c3)c(N3CCOCC3)c2c1` showed an inhibition of 58%.

Turning to `Cc1ccc2ncc(S(=O)(=O)c3ccc(C#N)cc3)c(N3CCC(C)CC3)c2c1`, the inhibition was found to be 55%.

`COc1cccc(S(=O)(=O)c2cnc3cc(Cl)ccc3c2N2CCOCC2)c1` registered an inhibition of 70%.

`Cc1ccc2ncc(S(=O)(=O)c3ccc(F)c(Cl)c3)c(N3CCOCC3)c2c1` showed an inhibition of 73%.

Compound `CC1CCN(c2c(S(=O)(=O)c3ccc(Cl)cc3)cnc3cc(F)ccc23)CC1` returned an inhibition of 90%.

As for `O=S(=O)(c1ccccc1)c1cnc2cc(F)ccc2c1N1CCOCC1`, the inhibition was found to be 4%.

In the case of `CC1CCN(c2c(S(=O)(=O)c3ccc(C#N)cc3)cnc3cc(F)ccc23)CC1`, the inhibition came to 83%.

`O=S(=O)(c1ccccc1)c1cnc2c(F)cccc2c1N1CCOCC1` came in with an inhibition of 4%.

`Cc1ccc(S(=O)(=O)c2cnc3ccc(Cl)cc3c2N2CCC(C)CC2)cc1C` registered an inhibition of 84%.

Compound `COc1ccc2ncc(S(=O)(=O)c3ccc(F)cc3)c(N3CCOCC3)c2c1` came in with an inhibition of 7%.

On to `CC1CCN(c2c(S(=O)(=O)c3ccc(F)cc3)cnc3ccc(F)cc23)CC1`, for which the inhibition is 87%.

For `COc1ccc(S(=O)(=O)c2cnc3cc(Cl)ccc3c2N2CCC(C)CC2)cc1`, the inhibition was found to be 79%.

For `COc1ccc2ncc(S(=O)(=O)c3cc(F)cc(F)c3)c(N3CCOCC3)c2c1`, the inhibition was found to be 3%.

Turning to `Cc1ccc(S(=O)(=O)c2cnc3c(F)cccc3c2N2CCC(C)CC2)cc1`, the inhibition stood at 93%.

Compound `O=S(=O)(c1cc(F)cc(F)c1)c1cnc2cc(F)ccc2c1N1CCOCC1` registered an inhibition of 47.8 to 48%.

With `O=S(=O)(c1cc(Cl)cc(Cl)c1)c1cnc2cc(Cl)ccc2c1N1CCOCC1`, the inhibition was determined as 85%.

The compound `COc1ccc2ncc(S(=O)(=O)c3cc(F)cc(F)c3)c(N3CCC(C)CC3)c2c1` came in with an inhibition of 30%.

In turn, `Cc1ccc(S(=O)(=O)c2cnc3ccc(F)cc3c2N2CCC(C)CC2)cc1Cl` gave an inhibition of 91%.

`Cc1cc(C)cc(S(=O)(=O)c2cnc3ccc(Cl)cc3c2N2CCOCC2)c1` had an inhibition of 14%.

As to `COc1ccc2ncc(S(=O)(=O)c3ccccc3)c(N3CCC(C)CC3)c2c1`, the inhibition was 64%.

Take `COc1ccc2ncc(S(=O)(=O)c3ccc(Cl)c(Cl)c3)c(N3CCC(C)CC3)c2c1`: the inhibition was 87%.

In turn, `O=S(=O)(c1ccc(F)c(F)c1)c1cnc2cc(F)ccc2c1N1CCOCC1` showed an inhibition of 56%.

`Cc1ccc2ncc(S(=O)(=O)c3ccc(Cl)cc3)c(N3CCC(C)CC3)c2c1` yielded an inhibition of 79%.

For the compound `Cc1ccc2ncc(S(=O)(=O)c3cccc(Cl)c3)c(N3CCC(C)CC3)c2c1`, the inhibition is 91%.

Turning to `NS(=O)(=O)N1CCN(c2c(S(=O)(=O)c3cc(F)cc(F)c3)cnc3cc(F)ccc23)CC1`, the inhibition is 6.4%.

In turn, `CC1CCN(c2c(S(=O)(=O)c3ccc(C#N)cc3)cnc3c(F)cccc23)CC1` yielded an inhibition of 86%.
